Results taken from ChEMBL document CHEMBL2040780, “Antiarrhythmic properties of phenylpiperazine derivatives of phenytoin with α₁-adrenoceptor affinities” (Bioorg Med Chem, 2012).
Values belong to the molecule of their own block, whether it stands above or below them. Active and inactive are the calls of the source. The rule behind the calls is not given here.

Assays:
Rattus norvegicus [1] = experiment: Cardiotoxicity in Wistar rat assessed as effect on Q-T interval at 2.5 mg/kg, iv after 5 mins; type: toxicity, organism-based; parameters: dose 2.5 mg/kg, route intravenous; conditions: in vivo
Summary of the method: (§1)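 Male Wistar rats (180–250 g), anaesthetised with thiopental 60 mg/kg ip. Compound given iv in water at 10 mg/kg, or at a lower starting dose of 5 or 2.5 mg/kg. Standard lead II ECG recorded at 50 mm/s just before dosing and at 1, 5 and 15 min after. Heart rate and P–Q, Q–T and QRS intervals were read. n=6 per group, mean ± SEM, one-way ANOVA.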

Rattus norvegicus [2] = experiment: Cardiotoxicity in Wistar rat assessed as effect on QRS interval at 2.5 mg/kg, iv after 15 mins; type: toxicity, organism-based; parameters: dose 2.5 mg/kg, route intravenous; conditions: in vivo, 0.25 h; summary of the method: as §1
[3] = molecular target: T1, Adrenergic receptor alpha-1 (Rattus norvegicus, UniProt P15823+P23944+P43140); experiment: Displacement of [3H]prazosin from alpha1 adrenoceptor in rat cerebral cortex after 30 mins by microbeta scintillation counting; type: tissue-based
T1 sequence (P15823 whole entry): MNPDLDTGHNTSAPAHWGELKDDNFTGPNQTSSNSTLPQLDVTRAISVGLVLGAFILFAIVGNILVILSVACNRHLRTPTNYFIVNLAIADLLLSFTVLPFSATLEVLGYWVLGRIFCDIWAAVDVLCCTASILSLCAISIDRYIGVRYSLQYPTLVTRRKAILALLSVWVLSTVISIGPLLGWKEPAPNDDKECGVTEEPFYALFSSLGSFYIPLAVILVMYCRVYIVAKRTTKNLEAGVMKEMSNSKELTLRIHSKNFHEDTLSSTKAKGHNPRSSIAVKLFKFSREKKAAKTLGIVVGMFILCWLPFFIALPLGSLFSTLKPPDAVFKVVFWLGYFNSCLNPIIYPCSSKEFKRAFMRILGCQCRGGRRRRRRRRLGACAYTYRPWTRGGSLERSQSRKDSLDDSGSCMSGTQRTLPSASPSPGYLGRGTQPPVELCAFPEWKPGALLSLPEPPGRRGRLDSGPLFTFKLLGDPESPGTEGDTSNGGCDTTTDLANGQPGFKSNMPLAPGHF
T1 sequence (P23944 whole entry): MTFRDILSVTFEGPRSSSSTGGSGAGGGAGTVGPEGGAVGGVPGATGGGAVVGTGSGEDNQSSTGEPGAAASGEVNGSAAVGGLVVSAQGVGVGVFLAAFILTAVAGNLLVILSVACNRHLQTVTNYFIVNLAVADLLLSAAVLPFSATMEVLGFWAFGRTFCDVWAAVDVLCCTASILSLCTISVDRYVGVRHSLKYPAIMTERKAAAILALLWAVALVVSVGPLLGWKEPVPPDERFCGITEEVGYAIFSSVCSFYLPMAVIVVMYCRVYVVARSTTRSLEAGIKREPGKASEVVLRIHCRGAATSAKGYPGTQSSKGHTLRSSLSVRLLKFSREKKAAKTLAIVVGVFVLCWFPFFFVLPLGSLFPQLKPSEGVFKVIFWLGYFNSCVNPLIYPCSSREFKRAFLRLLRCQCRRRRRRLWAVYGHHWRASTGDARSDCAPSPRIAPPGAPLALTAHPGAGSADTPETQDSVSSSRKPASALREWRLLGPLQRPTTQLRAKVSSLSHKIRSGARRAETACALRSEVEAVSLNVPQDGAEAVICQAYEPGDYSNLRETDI
T1 sequence (P43140 whole entry): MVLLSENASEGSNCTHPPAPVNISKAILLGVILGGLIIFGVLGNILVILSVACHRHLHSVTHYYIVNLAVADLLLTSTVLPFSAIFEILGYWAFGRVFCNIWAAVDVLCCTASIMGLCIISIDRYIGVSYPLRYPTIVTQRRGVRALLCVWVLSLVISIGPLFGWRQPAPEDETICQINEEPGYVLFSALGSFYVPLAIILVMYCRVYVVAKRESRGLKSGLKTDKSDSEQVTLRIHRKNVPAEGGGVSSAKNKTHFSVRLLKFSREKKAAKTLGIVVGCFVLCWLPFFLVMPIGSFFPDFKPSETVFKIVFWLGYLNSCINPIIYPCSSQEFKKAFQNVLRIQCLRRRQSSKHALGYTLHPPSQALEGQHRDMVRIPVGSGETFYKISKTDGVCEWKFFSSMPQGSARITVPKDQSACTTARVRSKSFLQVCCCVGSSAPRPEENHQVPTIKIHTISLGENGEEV
Summary of the method: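 Rat cerebral cortex homogenised in ice-cold 50 mM Tris-HCl (pH 7.6 at 25 °C), washed twice at 20000×g and resuspended at 10 mg wet weight/ml. Incubated with [3H]prazosin (19.5 Ci/mmol) and test compound for 30 min at 25 °C. Nonspecific binding defined with 10 µM phentolamine. GF/B filtration, scintillation counting, three-parameter logistic competition fit.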

Rattus norvegicus [4] = experiment: Antiarrhythmic activity in Wistar rat assessed as effect on heart beat at 2.5 mg/kg, iv after 5 mins; type: functional; summary of the method: as §1
Rattus norvegicus [5] = experiment: Antiarrhythmic activity in Wistar rat assessed as effect on heart beat at 2.5 mg/kg, iv after 15 mins; type: functional; summary of the method: as §1
Rattus norvegicus [6] = experiment: Hypotensive activity in normotensive Wistar rat assessed as decrease in systolic blood pressure at 2.5 to 10 mg/kg, iv after 1 min measured up to 60 mins; type: organism-based, Artery; parameters: dose 2.5-10 mg/kg, route intravenous; conditions: in vivo
Summary of the method: (§2)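 Right carotid artery cannulated with heparin-saline-filled tubing for blood pressure recording. After 5 min stabilisation, compound injected iv into the caudal vein (2.5–10 mg/kg, 1 ml/kg). Systolic and diastolic pressure followed for 60 min. n=6 per group, mean ± SEM, one-way ANOVA.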

Rattus norvegicus [7] = experiment: Antiarrhythmic activity in Wistar rat assessed as protection against adrenaline-induced extrasystoles at 2.5 to 10 mg/kg, iv administered 15 mins prior to adrenaline-challenge; type: functional, organism-based; conditions: Heart
Summary of the method: (§3)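 Szekeres model in male Wistar rats anaesthetised with thiopental (60 mg/kg ip). Test compound given iv in water (2.5–10 mg/kg) 15 min before adrenaline 20 µg/kg iv. Scored for extrasystoles, bigeminy and mortality; activity means no premature beats and inhibited arrhythmia versus controls.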

Rattus norvegicus [8] = experiment: Cardiotoxicity in Wistar rat assessed as effect on QRS interval at 2.5 mg/kg, iv after 1 min; type: toxicity, organism-based; parameters: dose 2.5 mg/kg, route intravenous; conditions: in vivo; summary of the method: as §1
Rattus norvegicus [9] = experiment: Cardiotoxicity in Wistar rat assessed as effect on QRS interval at 2.5 mg/kg, iv after 5 mins; type: toxicity, organism-based; parameters: dose 2.5 mg/kg, route intravenous; conditions: in vivo; summary of the method: as §1
Rattus norvegicus [10] = experiment: Cardiotoxicity in Wistar rat assessed as effect on P-Q interval at 2.5 mg/kg, iv after 15 mins; type: toxicity, organism-based; parameters: dose 2.5 mg/kg, route intravenous; conditions: in vivo, 0.25 h; summary of the method: as §1
Rattus norvegicus [11] = experiment: Hypotensive activity in normotensive Wistar rat assessed as decrease in diastolic blood pressure at 2.5 to 10 mg/kg, iv after 1 min measured up to 60 mins; type: organism-based, Artery; parameters: dose 2.5-10 mg/kg, route intravenous; conditions: in vivo; summary of the method: as §2
Rattus norvegicus [12] = experiment: Cardiotoxicity in Wistar rat assessed as effect on P-Q interval at 2.5 mg/kg, iv after 1 min; type: toxicity, organism-based; parameters: dose 2.5 mg/kg, route intravenous; conditions: in vivo; summary of the method: as §1
Rattus norvegicus [13] = experiment: Cardiotoxicity in Wistar rat assessed as effect on P-Q interval at 2.5 mg/kg, iv after 5 mins; type: toxicity, organism-based; parameters: dose 2.5 mg/kg, route intravenous; conditions: in vivo; summary of the method: as §1
Rattus norvegicus [14] = experiment: Antiarrhythmic activity in Wistar rat assessed as effect on heart beat at 2.5 mg/kg, iv after 1 min; type: functional; summary of the method: as §1
Rattus norvegicus [15] = experiment: Antiarrhythmic activity in barium chloride-induced Wistar rat arrhythmia model assessed as protection against mortality at 2.5 to 10 mg/kg, iv administered 15 mins prior to barium chloride-challenge; type: functional, organism-based; conditions: Heart
Summary of the method: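 Szekeres model in male Wistar rats. Activity is gradual disappearance of arrhythmia with restored sinus rhythm; protection against disturbances and death scored. Groups of 6 animals.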

Rattus norvegicus [16] = experiment: Antiarrhythmic activity in Wistar rat assessed as protection against adrenaline-induced bigeminy at 2.5 to 10 mg/kg, iv administered 15 mins prior to adrenaline-challenge; type: functional, organism-based; conditions: Heart; summary of the method: as §3
Rattus norvegicus [17] = experiment: Antiarrhythmic activity in iv dosed Wistar rat assessed as protection against adrenaline-induced arrhythmia administered 15 mins prior to adrenaline-challenge; type: functional; conditions: Heart; summary of the method: as §3
Rattus norvegicus [18] = experiment: Cardiotoxicity in Wistar rat assessed as effect on Q-T interval at 2.5 mg/kg, iv after 1 min; type: toxicity, organism-based; parameters: dose 2.5 mg/kg, route intravenous; conditions: in vivo; summary of the method: as §1
Rattus norvegicus [19] = experiment: Cardiotoxicity in Wistar rat assessed as effect on Q-T interval at 2.5 mg/kg, iv after 15 mins; type: toxicity, organism-based; parameters: dose 2.5 mg/kg, route intravenous; conditions: in vivo, 0.25 h; summary of the method: as §1
Rattus norvegicus [20] = experiment: Cardiotoxicity in Wistar rat assessed as effect on Q-T interval at 5 mg/kg, iv after 5 mins; type: toxicity, organism-based; parameters: dose 5 mg/kg, route intravenous; conditions: in vivo; summary of the method: as §1
Rattus norvegicus [21] = experiment: Antiarrhythmic activity in Wistar rat assessed as effect on heart beat at 5 mg/kg, iv after 5 mins; type: functional; summary of the method: as §1
Rattus norvegicus [22] = experiment: Cardiotoxicity in Wistar rat assessed as effect on P-Q interval at 5 mg/kg, iv after 5 mins; type: toxicity, organism-based; parameters: dose 5 mg/kg, route intravenous; conditions: in vivo; summary of the method: as §1
Rattus norvegicus [23] = experiment: Hypotensive activity in normotensive Wistar rat assessed as decrease in diastolic blood pressure at 2.5 to 10 mg/kg, iv at 1 min; type: organism-based, Artery; parameters: dose 2.5-10 mg/kg, route intravenous; conditions: in vivo; summary of the method: as §2
Rattus norvegicus [24] = experiment: Cardiotoxicity in Wistar rat assessed as effect on Q-T interval at 5 mg/kg, iv after 15 mins; type: toxicity, organism-based; parameters: dose 5 mg/kg, route intravenous; conditions: in vivo, 0.25 h; summary of the method: as §1
Rattus norvegicus [25] = experiment: Antiarrhythmic activity in Wistar rat assessed as effect on heart beat at 5 mg/kg, iv after 1 min; type: functional; summary of the method: as §1
Rattus norvegicus [26] = experiment: Cardiotoxicity in Wistar rat assessed as effect on Q-T interval at 5 mg/kg, iv after 1 min; type: toxicity, organism-based; parameters: dose 5 mg/kg, route intravenous; conditions: in vivo; summary of the method: as §1
Rattus norvegicus [27] = experiment: Cardiotoxicity in Wistar rat assessed as effect on P-Q interval at 5 mg/kg, iv after 1 min; type: toxicity, organism-based; parameters: dose 5 mg/kg, route intravenous; conditions: in vivo; summary of the method: as §1
Rattus norvegicus [28] = experiment: Cardiotoxicity in Wistar rat assessed as effect on QRS interval at 5 mg/kg, iv after 15 mins; type: toxicity, organism-based; parameters: dose 5 mg/kg, route intravenous; conditions: in vivo, 0.25 h; summary of the method: as §1
Rattus norvegicus [29] = experiment: Hypotensive activity in normotensive Wistar rat assessed as decrease in systolic blood pressure at 2.5 to 10 mg/kg, iv at 1 min; type: organism-based, Artery; parameters: dose 2.5-10 mg/kg, route intravenous; conditions: in vivo; summary of the method: as §2
Rattus norvegicus [30] = experiment: Cardiotoxicity in Wistar rat assessed as effect on P-Q interval at 5 mg/kg, iv after 15 mins; type: toxicity, organism-based; parameters: dose 5 mg/kg, route intravenous; conditions: in vivo, 0.25 h; summary of the method: as §1
Rattus norvegicus [31] = experiment: Cardiotoxicity in Wistar rat assessed as effect on QRS interval at 5 mg/kg, iv after 5 mins; type: toxicity, organism-based; parameters: dose 5 mg/kg, route intravenous; conditions: in vivo; summary of the method: as §1
Rattus norvegicus [32] = experiment: Antiarrhythmic activity in Wistar rat assessed as effect on heart beat at 5 mg/kg, iv after 15 mins; type: functional; summary of the method: as §1
Rattus norvegicus [33] = experiment: Cardiotoxicity in Wistar rat assessed as effect on QRS interval at 5 mg/kg, iv after 1 min; type: toxicity, organism-based; parameters: dose 5 mg/kg, route intravenous; conditions: in vivo; summary of the method: as §1

Ki [3]: 4.7 nM | pKi [3]: 8.33
Compound: COc1ccccc1N1CCN(CCCCN2C(=O)N(C)C(=O)C2(c2ccccc2)c2ccccc2)CC1.Cl
Activity (Rattus norvegicus [1]): 81 ms | Activity (Rattus norvegicus [2]): 22 ms | Activity (Rattus norvegicus [4]): 333 min⁻¹ | Activity (Rattus norvegicus [5]): 346 min⁻¹ | Activity (Rattus norvegicus [6]): Toxic | Activity (Rattus norvegicus [7]): Active | Activity (Rattus norvegicus [8]): 22 ms | Activity (Rattus norvegicus [9]): 22 ms | Activity (Rattus norvegicus [10]): 49 ms | Activity (Rattus norvegicus [11]): Toxic | Activity (Rattus norvegicus [12]): 50 ms | Activity (Rattus norvegicus [13]): 51 ms | Activity (Rattus norvegicus [14]): 338 min⁻¹ | Activity (Rattus norvegicus [15]): Active | Activity (Rattus norvegicus [16]): Active | ED50 (Rattus norvegicus [17]): 0.1 mg/kg | Activity (Rattus norvegicus [18]): 83 ms | Activity (Rattus norvegicus [19]): 86 ms

Ki [3]: 354.7 nM | pKi [3]: 6.45
Compound: COC(=O)CN1C(=O)N(CC(O)CN2CCN(c3ccccc3Cl)CC2)C(c2ccccc2)(c2ccccc2)C1=O.Cl (racemic)
Activity (Rattus norvegicus [20]): 76 ms | Activity (Rattus norvegicus [21]): 256 min⁻¹ | Activity (Rattus norvegicus [22]): 63 ms | Activity (Rattus norvegicus [6]): Non-toxic | Activity (Rattus norvegicus [23]): Toxic | Activity (Rattus norvegicus [24]): 69 ms | Activity (Rattus norvegicus [25]): 290 min⁻¹ | Activity (Rattus norvegicus [26]): 76 ms | Activity (Rattus norvegicus [27]): 62 ms | Activity (Rattus norvegicus [28]): 17 ms | Activity (Rattus norvegicus [29]): Toxic | Activity (Rattus norvegicus [30]): 59 ms | Activity (Rattus norvegicus [11]): Non-toxic | Activity (Rattus norvegicus [31]): 15 ms | Activity (Rattus norvegicus [32]): 268 min⁻¹ | Activity (Rattus norvegicus [33]): 16 ms
